Substitutions are numbered along the chain they refer to.
These molecules were tested against T1, OR5P3 (Homo sapiens) (UniProt Q8WZ94). Conditions: stereoisomer not certain.
T1 sequence (whole entry): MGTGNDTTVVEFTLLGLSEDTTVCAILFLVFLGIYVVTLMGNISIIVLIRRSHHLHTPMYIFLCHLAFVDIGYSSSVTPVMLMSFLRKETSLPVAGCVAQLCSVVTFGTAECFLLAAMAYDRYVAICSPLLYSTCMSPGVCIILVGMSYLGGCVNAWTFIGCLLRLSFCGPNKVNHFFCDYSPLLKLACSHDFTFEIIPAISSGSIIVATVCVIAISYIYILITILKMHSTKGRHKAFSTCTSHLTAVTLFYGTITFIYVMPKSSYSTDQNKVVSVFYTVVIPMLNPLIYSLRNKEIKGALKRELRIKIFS
Outline: (§1)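 Transient luciferase assays in mammalian cell lines were common, though methods varied by source. The values come from published papers and their supplementary material, with extra details from the original authors when needed. Responsive refers to a measured signal the original authors judged statistically different from baseline, and non-responsive (inactive) to the remainder.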
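Also: active if original authors judged signal statistically different from baseline.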

Odorant receptor agonist call, inactive:
CCC(S)C(C)CO (stereo not given)
CC1=C(O)C(=O)OC1C (stereo not given)
CC1CCCCCCCCCCCCC(=O)C1 (stereo not given)
CCCCCCC(C)=O
CCC1OC(=O)C(O)=C1C (stereo not given)
O=C1Cc2ccccc2O1
CCCCCC(S)C(C)CO (stereo not given)
CCCCCOC(=O)CCCCC
CC(C)=CCCC(C)=CCO
CCCCCO
CCCCCCCCS
CC1=C(O)C(=O)C(C)O1 (stereo not given)
CCC(C(=O)O)c1ccccc1 (stereo not given)
CCCCC(C)=O
CCCCC(S)C(C)CO (stereo not given)
CC1=NC(C)C(C)S1 (stereo not given)
CCC1OC(C)=C(O)C1=O (stereo not given)
CCCCC(=O)O
CCCCCCCCCC(=O)[O-].[H+]
CC(=O)c1c(C)c([N+](=O)[O-])c(C(C)(C)C)c([N+](=O)[O-])c1C
CC(CO)CS (stereo not given)
CCCCCC(=O)C(C)C(C)=O (stereo not given)
CCCCCC(=O)CC
CCCC(S)CCOC(C)=O (stereo not given)
CCCCC(=O)CC
CCC(=O)C(=O)CC
CCCCCCC=CCCC=O
Cc1cnc(C)c(C)n1
CCCCCCC(=O)[O-].[H+]

The molecules below were run on T2, OR5P3 L301R. Conditions: stereoisomer not certain.
T2 sequence (whole entry): T1 sequence (whole entry) with L301R
Outline: as §1

Odorant receptor agonist call, inactive:
CC1=C(O)C(=O)OC1C (stereo not given)
CCC1OC(=O)C(O)=C1C (stereo not given)
CC1=C(O)C(=O)C(C)O1 (stereo not given)
CC1=NC(C)C(C)S1 (stereo not given)
CCC1OC(C)=C(O)C1=O (stereo not given)
CCCC(S)CCOC(C)=O (stereo not given)
CCCCCCC=CCCC=O
Cc1cnc(C)c(C)n1

These molecules were tested on T3, OR5R1 C122R S128G F184L. Conditions: stereoisomer not certain.
T3 sequence (whole entry): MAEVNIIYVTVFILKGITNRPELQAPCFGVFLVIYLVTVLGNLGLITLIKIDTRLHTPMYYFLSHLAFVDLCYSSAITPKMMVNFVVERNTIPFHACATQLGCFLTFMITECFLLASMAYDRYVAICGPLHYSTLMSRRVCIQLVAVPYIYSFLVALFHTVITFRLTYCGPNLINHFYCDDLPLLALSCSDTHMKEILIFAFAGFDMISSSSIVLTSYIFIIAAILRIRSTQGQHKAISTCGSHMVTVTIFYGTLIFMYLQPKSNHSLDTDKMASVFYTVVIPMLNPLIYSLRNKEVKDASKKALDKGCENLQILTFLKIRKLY
Outline: as §1

Odorant receptor agonist call, inactive:
CC1=C(O)C(=O)OC1C (stereo not given)
CCC1OC(=O)C(O)=C1C (stereo not given)
CC1=C(O)C(=O)C(C)O1 (stereo not given)
CC1=NC(C)C(C)S1 (stereo not given)
CCC1OC(C)=C(O)C1=O (stereo not given)
CCCC(S)CCOC(C)=O (stereo not given)
CCCCCCC=CCCC=O
Cc1cnc(C)c(C)n1

Each molecule was assayed against T4, OR5T1 (Homo sapiens) (UniProt Q8NG75). Conditions: stereoisomer not certain.
T4 sequence (whole entry): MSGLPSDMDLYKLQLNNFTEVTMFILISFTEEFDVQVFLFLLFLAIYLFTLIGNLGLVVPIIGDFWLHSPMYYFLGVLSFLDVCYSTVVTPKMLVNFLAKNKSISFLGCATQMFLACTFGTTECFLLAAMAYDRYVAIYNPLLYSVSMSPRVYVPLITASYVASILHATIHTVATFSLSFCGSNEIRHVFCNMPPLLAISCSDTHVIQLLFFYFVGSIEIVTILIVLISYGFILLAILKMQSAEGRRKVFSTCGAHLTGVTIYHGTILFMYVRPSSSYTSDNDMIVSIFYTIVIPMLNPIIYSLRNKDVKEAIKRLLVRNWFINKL
Outline: as §1

Odorant receptor agonist call, inactive:
CCC(S)C(C)CO (stereo not given)
CC1=C(O)C(=O)OC1C (stereo not given)
CC1CCCCCCCCCCCCC(=O)C1 (stereo not given)
CCC1OC(=O)C(O)=C1C (stereo not given)
CCCCCC(S)C(C)CO (stereo not given)
CC1=C(O)C(=O)C(C)O1 (stereo not given)
CCCCC(S)C(C)CO (stereo not given)
CC1=NC(C)C(C)S1 (stereo not given)
CCC1OC(C)=C(O)C1=O (stereo not given)
CC(=O)c1c(C)c([N+](=O)[O-])c(C(C)(C)C)c([N+](=O)[O-])c1C
CC(CO)CS (stereo not given)
CCCCCC(=O)C(C)C(C)=O (stereo not given)
CCCC(S)CCOC(C)=O (stereo not given)
CCCCCCC=CCCC=O
Cc1cnc(C)c(C)n1

Each molecule was assayed against T5, OR5T2 (Homo sapiens) (UniProt Q8NGG2). Conditions: stereoisomer not certain.
T5 sequence (whole entry): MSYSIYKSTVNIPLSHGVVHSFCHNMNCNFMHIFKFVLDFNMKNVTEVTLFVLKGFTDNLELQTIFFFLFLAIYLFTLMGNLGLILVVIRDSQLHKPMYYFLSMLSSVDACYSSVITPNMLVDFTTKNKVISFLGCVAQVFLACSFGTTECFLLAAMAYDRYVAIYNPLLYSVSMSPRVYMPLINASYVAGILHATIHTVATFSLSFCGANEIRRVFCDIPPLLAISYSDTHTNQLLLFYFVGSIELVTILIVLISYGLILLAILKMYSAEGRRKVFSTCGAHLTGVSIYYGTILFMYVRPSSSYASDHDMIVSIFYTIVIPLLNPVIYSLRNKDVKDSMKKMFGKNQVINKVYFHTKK
Outline: as §1

Odorant receptor agonist call, inactive:
CCC(S)C(C)CO (stereo not given)
CC1=C(O)C(=O)OC1C (stereo not given)
CC1CCCCCCCCCCCCC(=O)C1 (stereo not given)
CCC1OC(=O)C(O)=C1C (stereo not given)
CCCCCC(S)C(C)CO (stereo not given)
CC1=C(O)C(=O)C(C)O1 (stereo not given)
CCCCC(S)C(C)CO (stereo not given)
CC1=NC(C)C(C)S1 (stereo not given)
CCC1OC(C)=C(O)C1=O (stereo not given)
CC(=O)c1c(C)c([N+](=O)[O-])c(C(C)(C)C)c([N+](=O)[O-])c1C
CC(CO)CS (stereo not given)
CCCCCC(=O)C(C)C(C)=O (stereo not given)
CCCC(S)CCOC(C)=O (stereo not given)
CCCCCCC=CCCC=O
Cc1cnc(C)c(C)n1

From the M2OR odorant receptor database
